Values joined by “and” are separate entries in the source; they are usually repeats but may differ in a detail not shown here. Identical values can stand only once. Like-named read-outs stand apart in the source and are kept apart here.
Columns and labels:
[1] = Semimechanistic population PK model; type: in vivo, human; conditions: for CLint of M20 in liver / Absorption lag time / CLint to form M2 in liver / CLint to form M20 in liver / Central volume / Fraction of Fa absorbed via transit compartment / Fraction of dose entering gut compartment, Fa / MTT / Maximum rate of absorption, ka,max / Peripheral volume / Rate constant for formation of M2 from gut / Rate constant for formation of M20 from gut / Zero-order absorption duration / Diarrhea effect on Fa / Km / CLint of M2 in liver: final population model; for Km: Km for saturable absorption
[2] = type: in vivo, human; conditions: geometric mean (%CV)
Procedure, shortened: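 Semimechanistic nonlinear mixed-effect population PK model with gut and hepatic CYP3A metabolism and a well-stirred liver model. Individual post hoc parameters simulated single oral doses (200 mg; cycle 1 day 1 starting 150 or 200 mg). Parent AUC0−∞ = Dose×F/CL. […] Cmax was taken from predicted profiles. Results are geometric mean (%CV).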

[3] = Noncompartmental analysis of absolute bioavailability study JPBS; type: in vivo, human
[4] = Simulated Day 1 and steady-state exposures in MONARCH 2; type: in vivo, human; conditions: MONARCH 2 and MONARCH 3, simulated exposures
Procedure, shortened: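 Breast cancer patients on endocrine therapy were grouped as East Asian (Japanese, Korean, Taiwanese) or non-East Asian. Each patient's post hoc parameters came from a mechanistic NONMEM model, with dosage averaged over the study. Simulations covered cycle 1 day 1 after the starting dose (150 or 200 mg) and steady state after 56 days of 12-hourly dosing. Read-outs were geometric mean (%CV) Cmax, Cmin and dosing-interval AUC for parent, M2, M20 and total actives.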

[5] = cited from earlier work
[6] = cited from earlier work; remark: listed apart in the source
[7] = Healthy subjects, 200 mg single oral dose, N = 65
[8] = JPBL (patients), 150 mg single oral dose, N = 326
[9] = JPBL (patients), 200 mg single oral dose, N = 142
[10] = JPBN (patients), 200 mg single oral dose, N = 132
[11] = Patients, 200 mg single oral dose, N = 421
[12] = NCA (200 mg), JPBS healthy subjects N = 8, geometric mean (%CV)
[13] = coadministration with clarithromycin (CYP3A inhibitor)
[14] = coadministration with rifampicin (CYP3A inducer)

## CCN1CCN(Cc2ccc(Nc3ncc(F)c(-c4cc(F)c5nc(CO)n(C(C)C)c5c4)n3)nc2)CC1 [M20]
[1]; Bootstrap median (95% CI)
  CLint of M20 in liver: 454 (417–489) L/h
[1]; Estimate (%SEE)
  CLint of M20 in liver: 431 (2.00) L/h
[2]; [7]
  AUC0−∞: 3450 (34.4) ng·h/mL
  Apparent hepatic clearance: 23.9 (23.7) L/h
  Cmax: 49.1 (32.5) ng/mL
  Half-life: 20.3 (21.3) h
[2]; [8]
  AUC0−∞: 2870 (69.6) ng·h/mL
  Apparent hepatic clearance: 22.5 (44.3) L/h
  Cmax: 59.3 (78.7) ng/mL
  Half-life: 14 (62.5) h
[2]; [9]
  AUC0−∞: 3020 (72.8) ng·h/mL
  Apparent hepatic clearance: 25.8 (43.3) L/h
  Cmax: 66.1 (82.8) ng/mL
  Half-life: 13 (70.1) h
[2]; [10]
  AUC0−∞: 2750 (55.0) ng·h/mL
  Apparent hepatic clearance: 26.2 (33.5) L/h
  Cmax: 39.4 (56.0) ng/mL
  Half-life: 19.4 (72.7) h
[2]; [11]
  AUC0−∞: 3240 (74.7) ng·h/mL
  Apparent hepatic clearance: 23.7 (52.1) L/h
  Cmax: 48.8 (83.0) ng/mL
  Half-life: 17.5 (62.5) h
[3]; [12]
  AUC0−∞: 3260 (26) ng·h/mL
  Cmax: 55.7 (26) ng/mL
  Half-life: 35.3 (16) h

## CCN1CCN(Cc2ccc(Nc3ncc(F)c(-c4cc(F)c5nc(C)n(C(C)C)c5c4)n3)nc2)CC1 [Abemaciclib]
[4]
  effect of East Asian ethnicity on abemaciclib PK: no effect
[1]; adults
  effect of body weight on abemaciclib exposure: no clinically significant effect
[1]; crossover food effect study
  difference in absorption parameters between the fasted state, a standard meal, and a high-fat meal: no significant difference
[1]; Bootstrap median (95% CI)
  Absorption lag time: 1.76 (1.69–1.80) h
  CLint to form M2 in liver: 235 (199–284) L/h
  CLint to form M20 in liver: 700 (627–775) L/h
  Central volume: 604 (563–635) L
  Fraction of Fa absorbed via transit compartment: 0.479 (0.453–0.507)
  Fraction of dose entering gut compartment, Fa: 0.882 (0.874–0.890)
  MTT: 1.52 (1.43–1.62) h
  Maximum rate of absorption, ka,max: 97.6 (85.0–111) µmol/h
  Peripheral volume: 152 (132–184) L
  Rate constant for formation of M2 from gut: 0.401 (0.366–0.432) /h
  Rate constant for formation of M20 from gut: 0.306 (0.276–0.339) /h
  Zero-order absorption duration: 3.04 (2.52–3.84) h
[1]; Bootstrap median (95% CI), logit parameter
  Diarrhea effect on Fa: −0.0079 (−1.29, 2.65 × 10^−7)
[1]; Estimate (%SEE)
  Absorption lag time: 1.74 h and 1.74 (0.538) h
  CLint to form M2 in liver: 280 (0.436) L/h
  CLint to form M20 in liver: 705 (0.421) L/h
  Central volume: 588 (2.81) L
  Fraction of Fa absorbed via transit compartment: 0.458 (0.336)
  Fraction of dose entering gut compartment, Fa: 0.868 (0.0583)
  MTT: 1.44 h and 1.44 (3.68) h
  Maximum rate of absorption, ka,max: 91.1 µmol/h and 91.1 (3.96) µmol/h
  Peripheral volume: 159 (0.421) L
  Rate constant for formation of M2 from gut: 0.361 (0.479) /h
  Rate constant for formation of M20 from gut: 0.284 (0.468) /h
  Zero-order absorption duration: 3.18 h and 3.18 (10.3) h
[1]; Estimate (%SEE), on the logit parameter for Fa
  Diarrhea effect on Fa: −0.417 (7.99)
[1]; human, plasma, oral
  clearance: 380 mL/min
[1]; human, plasma, oral, Bootstrap median (95% CI)
  Km: 51.8 µM
[1]; human, plasma, oral, Estimate (%SEE)
  Km: 52.7 µM
[1]; in the absence of drug, metabolism-susceptible pathway
  intrinsic ka (absorption rate constant): 1.73 h⁻¹
[1]; in vivo
  absorbed amount absorbed via the zero-order route: 54.2%
  dose either not absorbed or lost as other metabolites: 13.2%
  total administered dose absorbed either as abemaciclib, M2, or M20: 86.8%
  typical total CLint of unbound abemaciclib that resulted in formation of M2 and M20: 985 L/h
[1]; saturable absorption from final transit compartment
  amount that results in half maximal absorption rate: 27 mg
[1]; saturable absorption from final transit compartment to liver
  typical ka,max: 46.2 mg/h
[2]; [7]
  Hepatic clearance: 23.8 (30.3) L/h
[2]; [8]
  Hepatic clearance: 25.1 (21) L/h
[2]; [9]
  Hepatic clearance: 26 (25.7) L/h
[2]; [10]
  Hepatic clearance: 24.3 (24.9) L/h
[2]; [11]
  Hepatic clearance: 21.8 (39.8) L/h
[5]
  parent drug renally excreted: 3%
[5]; in patients
  mean terminal elimination half-life: approximately 24 hours
[5]; phase I cancer patient population
  median time to maximum plasma concentration: approximately 8 hours
[6]; [13]
  increase of abemaciclib AUC: 237%
  increase of abemaciclib Cmax: 30%
[6]; [14]
  reduction of abemaciclib area under the curve (AUC): 95%
  reduction of abemaciclib maximum plasma concentration (Cmax): 92%
[3]; [12]
  Hepatic clearance: 24.0 (27) L/h
[3]; human, plasma, oral, 200 mg
  AUC(0-inf): 3730 ng·h/mL
  Cmax: 114 ng/mL
  bioavailability: 44.8%

## Cc1nc2c(F)cc(-c3nc(Nc4ccc(CN5CCNCC5)cn4)ncc3F)cc2n1C(C)C [M2]
[1]; Bootstrap median (95% CI)
  CLint of M2 in liver: 241 (218–271) L/h
[1]; Estimate (%SEE)
  CLint of M2 in liver: 254 (2.06) L/h
[2]; [7]
  AUC0−∞: 1690 (39.9) ng·h/mL
  Apparent hepatic clearance: 22.9 (28.4) L/h
  Cmax: 28.8 (36.1) ng/mL
  Half-life: 21.2 (25.8) h
[2]; [8]
  AUC0−∞: 1640 (70.2) ng·h/mL
  Apparent hepatic clearance: 18.3 (49.9) L/h
  Cmax: 33.6 (70.4) ng/mL
  Half-life: 17.2 (65.1) h
[2]; [9]
  AUC0−∞: 1820 (72) ng·h/mL
  Apparent hepatic clearance: 20.9 (48.1) L/h
  Cmax: 40.2 (73.9) ng/mL
  Half-life: 16 (73.6) h
[2]; [10]
  AUC0−∞: 1620 (55.0) ng·h/mL
  Apparent hepatic clearance: 23.9 (35.3) L/h
  Cmax: 26.9 (54.7) ng/mL
  Half-life: 21.3 (73.5) h
[2]; [11]
  AUC0−∞: 1790 (71.6) ng·h/mL
  Apparent hepatic clearance: 21.5 (54.3) L/h
  Cmax: 30.3 (75.7) ng/mL
  Half-life: 19.3 (65.4) h
[3]; [12]
  AUC0−∞: 1450 (19) ng·h/mL
  Cmax: 31.7 (22) ng/mL
  Half-life: 72.6 (23) h
